Measurements taken from ChEMBL document CHEMBL1124387, “Cardiotonic agents. 9. Synthesis and biological evaluation of a series of (E)-4,5-dihydro-6-[2-[4-(1H-imidazol-1-yl)phenyl]ethenyl]-3 (2H)-pyridazinones: a novel class of compounds with positive inotropic, antithrombotic, and vasodilatory activities for the treatment of congestive heart failure” (J Med Chem, 1989).
Where “and” joins values, the source holds several entries; their conditions need not be identical. Equal entries are not always repeated.

Key:
Homo sapiens [1] = organism: Homo sapiens; test: In vitro inhibition of ADP stimulated platelet aggregation in human thrombocyte enriched plasma; type: functional
How it was run: (§1)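 Human platelet-rich plasma from aspirin/NSAID-free donors, adjusted to 250 000 platelets/μL with platelet-poor plasma. Drug in DMSO/saline (1% DMSO final) was added before ADP or collagen, with doses set by titration. Read-out was aggregation extent (ADP, curve height) or rate (collagen, major slope) as % of saline control.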

[2] = Partition coefficient (logP); type: physicochemical; conditions: octanol/water
Canis familiaris [3] = organism: Canis familiaris; test: 50% increase in myocardial contractility (dP/dT max) in dogs; type: functional, Canis lupus familiaris, Myocardium
How it was run: (§2)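 Acutely instrumented anesthetized dogs (n = 6), 30-min control period. Compound in 0.9% saline, or dilute HCl diluted with saline, at 0.1 mL/kg iv over 1 min. At least four ascending half-log doses, 10 min apart, one compound per animal. Recorded: LV dP/dtmax, heart rate, aortic pressure and forelimb resistance. Values are maximum response from control average ± SEM.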

Homo sapiens [4] = organism: Homo sapiens; test: In vitro inhibition of collagen stimulated platelet aggregation in human thrombocyte enriched plasma; type: functional; how it was run: as §1
Phosphodiesterase 3 [5] = target: T1, Phosphodiesterase 3 (Homo sapiens, UniProt Q14432+Q13370); test: Inhibition of phosphodiesterase 3 from human platelets at 1E-7-1E-4M or 1.0E-6 to 1E-3 M
[6] = Inhibition of phosphodiesterase 3 from guinea pig cardiac tissue at 1E-7-1E-4M or 1.0E-6 to 1E-3 M; parameters: species or system Cavia porcellus
How it was run: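 Fraction III cAMP-PDE from guinea pig heart or human platelets. Substrate [3H]cyclic AMP 1.0 μM at 30°C, with hydrolysis held to ≤10-20% and kept linear over 30 min. Compounds in DMSO, 2.5% final.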

Homo sapiens [7] = organism: Homo sapiens; test: In vitro inhibition of ADP stimulated platelet aggregation in human whole blood; type: functional
How it was run: (§3)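 Human whole blood from aspirin/NSAID-free fasted donors, read by impedance aggregometry 5 min after adding ADP or collagen. Aggregation expressed as % of control (2-6 replicates), plotted against log drug concentration; IC50 obtained by extrapolation.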

Canis familiaris [8] = test: Hemodynamic activity in anesthetized dog as percent change in left ventricular myocardial activity from baseline (2271 mmHg/s) at 0.01 mg/kg administered intravenously; type: functional, Canis lupus familiaris, Heart left ventricle; conditions: route intravenous; how it was run: as §2
Canis familiaris [9] = test: Hemodynamic activity in anesthetized dog as percent change in left ventricular myocardial activity from baseline (2271 mmHg/s) at 0.003 mg/kg administered intravenously; type: functional, Canis lupus familiaris, Heart left ventricle; conditions: route intravenous; how it was run: as §2
Canis familiaris [10] = test: Hemodynamic activity in anesthetized dog as percent change in left ventricular myocardial activity from baseline (2271 mmHg/s) at 0.001 mg/kg administered intravenously; type: functional, Canis lupus familiaris, Heart left ventricle; conditions: route intravenous; how it was run: as §2
Canis familiaris [11] = test: Hemodynamic activity in anesthetized dog as percent change in left ventricular myocardial activity from baseline (2271 mmHg/s) at 0.03 mg/kg administered intravenously; type: functional, Canis lupus familiaris, Heart left ventricle; conditions: route intravenous; how it was run: as §2
Homo sapiens [12] = organism: Homo sapiens; test: In vitro inhibition of collagen stimulated platelet aggregation in human whole blood; type: functional; how it was run: as §3
Canis familiaris [13] = test: Hemodynamic activity in anesthetized dog as percent change from baseline (2271 mmHg/s) in left ventricular myocardial activity at 0.1 mg/kg administered intravenously; type: functional, Canis lupus familiaris, Heart left ventricle; conditions: route intravenous
Canis familiaris [14] = organism: Canis familiaris; test: Ratio of positive inotropic activity to peripheral Vasodilator activity in dogs; type: functional, Canis lupus familiaris
How it was run: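 Inotropic ED20 is the iv bolus dose giving a 20% rise in dP/dtmax in anesthetized dogs. Vasodilator ED20 is the bolus dose into the brachial cannula of a constant-flow perfused forelimb (pentobarbital 30 mg/kg iv then 3.0 mg/kg/h, heparinized) giving a 20% fall in perfusion pressure. Each ED20 was taken from its dose-response curve; the ratio is PI/PV.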

Canis familiaris [15] = test: Hemodynamic activity in anesthetized dog as percent change from baseline (2271 mmHg/s) in left ventricular myocardial activity at 1 mg/kg administered intravenously; type: functional, Canis lupus familiaris, Heart left ventricle; conditions: route intravenous
Canis familiaris [16] = test: Hemodynamic activity in anesthetized dog as percent change from baseline (2271 mmHg/s) in left ventricular myocardial activity at 0.3 mg/kg administered intravenously; type: functional, Canis lupus familiaris, Heart left ventricle; conditions: route intravenous
Canis familiaris [17] = test: Hemodynamic activity in anesthetized dog as percent change from baseline (2271 mmHg/s) in left ventricular myocardial activity at 3.1 mg/kg administered intravenously; type: functional, Canis lupus familiaris, Heart left ventricle; conditions: route intravenous
How it was run: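 Anaesthetised dogs were given one compound each, in ascending half-log iv doses 10 min apart, typically four to six doses. Each dose was dissolved in 0.9% saline or dilute HCl (0.1 or 1.0 N), made up with saline, and given as 0.1 mL/kg over 1 min after a 30-min control period. The readout was LV dP/dt_max from a differentiator amplifier, reported as maximum % change from control average ± SEM.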

Canis familiaris [18] = test: (§4) Percentage increase in left ventricular contractility in anesthetized dog; type: functional, Canis lupus familiaris, Heart left ventricle
Canis familiaris [19] = test: as §4; type: functional, Canis lupus familiaris, Heart left ventricle; remark: listed apart in the source
Canis familiaris [20] = organism: Canis familiaris; test: Weight of thrombus; type: functional, Canis lupus familiaris
How it was run: (§5)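 Pentobarbital-anesthetized (32 mg/kg iv), ventilated dogs, allowed 30 min to stabilize. Continuous infusion of compound (1.0, 3.0 or 10.0 μg/kg/min) or saline began 15 min before 50 μA current was applied to an intraluminal electrode in the circumflex coronary artery. After 60 min of stimulation the animals were euthanized and the thrombus dissected and weighed. One treatment per animal.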

Canis familiaris [21] = test: Decrease in thrombus weight in anesthetized dog coronary artery; type: functional, Canis lupus familiaris; how it was run: as §5
Phosphodiesterase 3 [22] = target: T1, Phosphodiesterase 3; test: Inhibition of Phosphodiesterase 3 from human platelets at 1E-7-1E-4M or 1.0E-6 to 1E-3 M
How it was run: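 Fraction III cAMP-PDE from guinea pig heart or human platelets. Substrate [3H]cyclic AMP 1.0 μM at 30°C, with hydrolysis held to ≤10-20% and kept linear over 30 min.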

IC50 (Homo sapiens [1])	logP [2]	IC50 (Homo sapiens [4])	IC50 (Homo sapiens [7])	IC50 (Homo sapiens [12])	SMILES	Dose (Canis familiaris [3])	Change (Canis familiaris [13])	further results
6000 nM	1.21	200 nM			O=C1CCC(/C=C/c2ccc(-n3ccnc3)cc2)=NN1	0.02 mg/kg		IC50 (Phosphodiesterase 3 [5]): 400 nM; IC50 [6]: 1100 nM
4000 nM	1.29	10 nM	400 nM	45000 nM	CC1CC(O)=NN=C1c1ccc(-n2ccnc2)cc1 (configuration not stated) [CI-930]		149%	Change (Canis familiaris [8]): 51%; Change (Canis familiaris [9]): 25%; Change (Canis familiaris [10]): 11%; Change (Canis familiaris [11]): 124%
					O=C1CCC(CCc2ccc(-n3ccnc3)cc2)=NN1	1 mg/kg		
					CCC(=O)Nc1ccc(/C=C/C2=NNC(=O)CC2C)cc1 (configuration not stated)	0.2 mg/kg		
120000 nM		15000 nM			CSc1ccc(C(=O)c2[nH]c(=O)[nH]c2C)cc1 [ENOXIMONE]		19%	Change (Canis familiaris [8]): 5%; Ratio (Canis familiaris [14]): 0.58; Change (Canis familiaris [15]): 83%; Change (Canis familiaris [16]): 47%; Change (Canis familiaris [11]): 7%
20000 nM	0.96	3000 nM	8000 nM	17000 nM	O=C1CCC(c2ccc(-n3ccnc3)cc2)=NN1 [IMAZODAN]		74%	Change (Canis familiaris [8]): 10%; Change (Canis familiaris [15]): 147%; Change (Canis familiaris [16]): 127%; Change (Canis familiaris [11]): 37%
30000 nM		1500 nM			Cc1ncn(-c2ccc(/C=C/C3=NNC(=O)CC3C)cc2)c1C (configuration not stated)	0.05 mg/kg		
250000 nM		15000 nM	50000 nM	500000 nM	Nc1cc(-c2ccncc2)c[nH]c1=O [INAMRINONE]		9%	Change (Canis familiaris [15]): 85%; Change (Canis familiaris [16]): 32%; Change (Canis familiaris [17]): 165%
5000 nM	2.47	450 nM	1700 nM	1000 nM	O=C1CCC(/C=C/c2ccc(-n3cnc4c3CCCC4)cc2)=NN1	0.1 mg/kg		
4000 nM		250 nM			CC(=O)Nc1ccc(/C=C/C2=NNC(=O)C(C)(C)C2)cc1	1 mg/kg		
350 nM	1.4	150 nM	10 nM	400 nM	CC(Cl)C(=O)Nc1ccc(C2=NNC(=O)CC2C)cc1 (configuration not stated) [AMIPIZONE]			Increase (Canis familiaris [18]): 3%; Increase (Canis familiaris [19]): 10% and 23%; Thrombus weight (Canis familiaris [20]): 8.3 mg and 4.8 mg and 4.1 mg; Inhibition (Canis familiaris [21]): 54% and 73% and 77%
60000 nM		15000 nM			CCc1[nH]c(=O)[nH]c1C(=O)c1ccncc1 [PIROXIMONE]		41%	Change (Canis familiaris [8]): 8%; Change (Canis familiaris [15]): 144%; Change (Canis familiaris [16]): 93%; Change (Canis familiaris [11]): 16%
					CC1CC(=O)N(C)N=C1/C=C/c1ccc(-n2ccnc2)cc1 (configuration not stated)	1 mg/kg		
10000 nM		100 nM	9000 nM	350 nM	Cc1[nH]c(=O)c(C#N)cc1-c1ccncc1 [MILRINONE]		113%	Change (Canis familiaris [8]): 31%; Change (Canis familiaris [15]): 149%; Change (Canis familiaris [16]): 143%; Change (Canis familiaris [11]): 78%
	1.27				CC(=O)Nc1ccc(/C=C/C2=NNC(=O)CC2C)cc1 (configuration not stated)	0.02 mg/kg		IC50 (Phosphodiesterase 3 [22]): 870 nM; IC50 [6]: 2800 nM
					CC1CC(=O)NN=C1/C=C/c1ccc(N)cc1 (configuration not stated)	1 mg/kg		
					CC1CC(=O)NN=C1/C=C/c1ccc(-n2cnc3ccccc32)cc1 (configuration not stated)	0.09 mg/kg		
					Cc1cc(O)nnc1/C=C/c1ccc(-n2ccnc2)cc1	0.2 mg/kg		
6000 nM	3.1	600 nM			CC1CC(=O)NN=C1/C=C/c1ccc(-n2cnc3c2CCCC3)cc1 (configuration not stated)	0.05 mg/kg		IC50 (Phosphodiesterase 3 [22]): 18 nM; IC50 [6]: 100 nM

SMILES	IC50 (Homo sapiens [1])	logP [2]	IC50 (Homo sapiens [4])	IC50 (Homo sapiens [7])	IC50 (Homo sapiens [12])	Dose (Canis familiaris [3])	Change (Canis familiaris [13])	further results
CC1CC(=O)NN=C1c1ccc(-n2cnc3c2CCCC3)cc1 (configuration not stated) [TETRAHYDROBENXIMIDAZOLE]	4000 nM	2.52	15 nM	500 nM	750 nM			IC50 (Phosphodiesterase 3 [5]): 110 nM; IC50 [6]: 150 nM
